Experiment [1] addresses T1, Gamma-aminobutyric acid receptor subunit rho-1 (Homo sapiens, UniProt P24046). Description: Agonist activity at human GABAA rho1 receptor expressed in TSA201 cells after 1 min by FLIPR assay. The class given is cell-based. An outline of the steps: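 tsA201 cells transfected with 5 μg human ρ1 cDNA, then plated on poly-D-lysine plates for 16–24 h. Loaded with FLIPR membrane potential blue dye in Krebs buffer (pH 7.4), 30 min at 37 °C. Emission at 560 nm (excitation 530 nm) recorded before and up to 1 min after agonist addition. Curves fitted from ΔFU; duplicate, at least three times.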

For experiment [2], the target named is T2, GABA-A receptor; alpha-1/beta-2/gamma-2 (Homo sapiens, UniProt P14867+P18507+P47870).
T2 sequence (P14867 whole entry): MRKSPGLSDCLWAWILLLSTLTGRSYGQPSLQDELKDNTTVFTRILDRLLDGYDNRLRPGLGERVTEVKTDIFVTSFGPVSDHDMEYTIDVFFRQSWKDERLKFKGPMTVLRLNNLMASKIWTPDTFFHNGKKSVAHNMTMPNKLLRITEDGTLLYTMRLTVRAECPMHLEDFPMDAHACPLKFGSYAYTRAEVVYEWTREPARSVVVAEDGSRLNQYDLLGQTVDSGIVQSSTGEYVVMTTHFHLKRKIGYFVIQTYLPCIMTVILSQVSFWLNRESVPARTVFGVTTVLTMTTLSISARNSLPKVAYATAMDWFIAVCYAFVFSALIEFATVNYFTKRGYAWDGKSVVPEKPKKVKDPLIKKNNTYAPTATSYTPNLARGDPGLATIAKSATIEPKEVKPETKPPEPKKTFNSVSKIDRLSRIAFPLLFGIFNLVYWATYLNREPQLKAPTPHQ
T2 sequence (P47870 whole entry): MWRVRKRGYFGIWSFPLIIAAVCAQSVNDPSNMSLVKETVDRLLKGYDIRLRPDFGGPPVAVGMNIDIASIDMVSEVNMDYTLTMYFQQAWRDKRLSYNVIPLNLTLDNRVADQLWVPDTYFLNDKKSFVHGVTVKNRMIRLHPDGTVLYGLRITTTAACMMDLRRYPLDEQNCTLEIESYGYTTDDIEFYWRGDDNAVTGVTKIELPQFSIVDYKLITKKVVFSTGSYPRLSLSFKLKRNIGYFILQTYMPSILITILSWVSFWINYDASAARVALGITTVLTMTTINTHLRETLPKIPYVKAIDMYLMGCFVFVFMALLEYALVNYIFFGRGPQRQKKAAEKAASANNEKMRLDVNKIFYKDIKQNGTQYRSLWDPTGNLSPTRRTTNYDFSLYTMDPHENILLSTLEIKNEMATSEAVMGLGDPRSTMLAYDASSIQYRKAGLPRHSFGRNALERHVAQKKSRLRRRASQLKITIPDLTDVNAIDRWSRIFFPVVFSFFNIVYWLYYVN
T2 sequence (P18507 whole entry): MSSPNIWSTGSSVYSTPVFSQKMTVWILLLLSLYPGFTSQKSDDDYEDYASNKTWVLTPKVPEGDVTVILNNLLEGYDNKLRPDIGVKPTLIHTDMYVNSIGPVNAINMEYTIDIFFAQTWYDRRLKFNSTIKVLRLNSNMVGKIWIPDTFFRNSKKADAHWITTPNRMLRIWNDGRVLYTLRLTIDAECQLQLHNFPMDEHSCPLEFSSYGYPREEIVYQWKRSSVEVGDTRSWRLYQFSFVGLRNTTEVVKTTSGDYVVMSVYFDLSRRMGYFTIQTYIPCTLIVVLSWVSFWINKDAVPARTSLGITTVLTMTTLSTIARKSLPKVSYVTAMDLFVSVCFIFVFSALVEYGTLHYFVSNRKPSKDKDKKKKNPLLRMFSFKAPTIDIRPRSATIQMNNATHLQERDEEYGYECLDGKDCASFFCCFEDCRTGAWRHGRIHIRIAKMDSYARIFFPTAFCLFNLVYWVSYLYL
Description: Agonist activity at human GABAA alpha1beta2gamma2S receptor expressed in TSA201 cells after 1 min by FLIPR assay. The class given is cell-based. Summed up: (§1)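 tsA201 cells transfected with 1 μg α (1, 2, 3 or 5), 1 μg β2 and 3 μg γ2S cDNA (Polyfect). Cells replated onto poly-D-lysine plates and assayed 16–24 h later. Loaded with FMP blue dye in Krebs buffer pH 7.4 for 30 min at 37 °C.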

A short description of experiment [3]: Displacement of [3H]muscimol from GABAA receptor in rat synaptic membrane after 60 mins by scintillation counting analysis. The class given is cell membranes. Summed up:
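Membranes from cortex and central hemispheres of male SPRD rat brains, washed repeatedly in 50 mM Tris-HCl pH 7.4. 70–80 μg protein per well incubated with [3H]muscimol. Separated by GF/C filtration with ice-cold buffer washes; bound radioactivity counted by scintillation. Nonspecific binding defined with 1.0 mM GABA.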
For orientation: Displacement assays read how much labelled ligand stays bound in the presence of the test substance.

Experiment [4] concerns the target T1, Gamma-aminobutyric acid receptor subunit rho-1. Description: Agonist activity at human GABAA rho1 receptor expressed in HEK293 cells at up to 300 uM by patch clamp electrophysiology assay. The class given is cell-based. (Patch clamp records ionic current or voltage across a cell membrane.)
Experiment [5] deals with T2, GABA-A receptor; alpha-1/beta-2/gamma-2. Kind of experiment: Agonist activity at human GABAA alpha1beta2gamma2S receptor expressed in HEK293 cells by patch clamp electrophysiology assay. The class given is cell-based.
For experiment [6], the target named is T3, GABA-A receptor; alpha-1/beta-2/gamma-2 (Homo sapiens) (UniProt P14867+P47870+P18507). Description: Agonist activity at human GABAA alpha1beta2gamma2S receptor expressed in HEK293 cells by patch clamp electrophysiology assay relative to GABA. The class given is cell-based.
In experiment [7] the target is T1, Gamma-aminobutyric acid receptor subunit rho-1. Kind of experiment: Agonist activity at human GABAA rho1 receptor expressed in TSA201 cells at 300 to 500 uM after 1 min by FLIPR assay. The class given is cell-based.
The target in experiment [8] is T3, GABA-A receptor; alpha-1/beta-2/gamma-2 (Homo sapiens). Description: Agonist activity at human GABAA alpha1beta2gamma2S receptor expressed in TSA201 cells at 300 to 500 uM after 1 min by FLIPR assay. The class given is cell-based.
The target is the same in experiment [9]. Kind of experiment: Agonist activity at human GABAA alpha1beta2gamma2S receptor expressed in HEK293 cells at up to 300 uM by patch clamp electrophysiology assay. The class given is cell-based.
Experiment [10] addresses T4, GABA A receptor alpha-2/beta-2/gamma-2 (Homo sapiens, UniProt P18507+P47869+P47870).
T4 sequence (P47870 whole entry): T2 sequence (P47870 whole entry)
T4 sequence (P18507 whole entry): T2 sequence (P18507 whole entry)
T4 sequence (P47869 whole entry): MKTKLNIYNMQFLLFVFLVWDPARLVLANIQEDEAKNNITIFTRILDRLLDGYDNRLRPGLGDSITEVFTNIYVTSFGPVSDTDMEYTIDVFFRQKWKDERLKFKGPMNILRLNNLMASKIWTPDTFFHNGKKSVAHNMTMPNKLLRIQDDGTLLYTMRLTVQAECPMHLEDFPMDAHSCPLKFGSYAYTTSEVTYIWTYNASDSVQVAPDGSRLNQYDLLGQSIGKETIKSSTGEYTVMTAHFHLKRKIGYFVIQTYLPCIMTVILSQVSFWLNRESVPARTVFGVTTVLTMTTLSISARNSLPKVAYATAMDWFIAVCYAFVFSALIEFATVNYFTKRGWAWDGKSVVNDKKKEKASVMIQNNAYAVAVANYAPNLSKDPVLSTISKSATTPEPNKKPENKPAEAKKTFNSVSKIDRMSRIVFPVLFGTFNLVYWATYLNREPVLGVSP
Kind of experiment: Agonist activity at human GABAA alpha2beta2gamma2S receptor expressed in TSA201 cells after 1 min by FLIPR assay. The class given is cell-based. An outline of the steps: as §1

The target of experiment [11] is T5, GABA A receptor alpha-3/beta-2/gamma-2 (Homo sapiens, UniProt P18507+P34903+P47870).
T5 sequence (P47870 whole entry): T2 sequence (P47870 whole entry)
T5 sequence (P18507 whole entry): T2 sequence (P18507 whole entry)
T5 sequence (P34903 whole entry): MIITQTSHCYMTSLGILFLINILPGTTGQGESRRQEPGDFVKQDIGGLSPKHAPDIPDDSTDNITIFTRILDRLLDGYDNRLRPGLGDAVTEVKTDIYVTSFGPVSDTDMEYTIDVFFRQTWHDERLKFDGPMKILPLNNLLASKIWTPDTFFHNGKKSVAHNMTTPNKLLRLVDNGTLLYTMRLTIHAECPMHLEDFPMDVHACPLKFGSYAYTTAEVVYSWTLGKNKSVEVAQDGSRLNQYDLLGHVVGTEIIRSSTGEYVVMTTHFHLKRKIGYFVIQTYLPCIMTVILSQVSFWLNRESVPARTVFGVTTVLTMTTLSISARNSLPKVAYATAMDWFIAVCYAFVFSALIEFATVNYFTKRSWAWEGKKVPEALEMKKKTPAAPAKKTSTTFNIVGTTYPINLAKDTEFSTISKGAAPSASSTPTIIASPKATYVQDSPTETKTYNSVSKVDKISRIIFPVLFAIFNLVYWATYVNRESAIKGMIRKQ
Description: Agonist activity at human GABAA alpha3beta2gamma2S receptor expressed in TSA201 cells after 1 min by FLIPR assay. The class given is cell-based. Summed up:
as §1

Experiment [12] is described as follows: Agonist activity at human GABAA alpha5beta2gamma2S receptor expressed in TSA201 cells after 1 min by FLIPR assay. The class given is cell-based. To be noted: tsA201, 1 min.

Molecules are shown by their SMILES. Active and inactive are the calls of the source. The rule behind the calls is not given here.

T1 sequence (P24046 whole entry): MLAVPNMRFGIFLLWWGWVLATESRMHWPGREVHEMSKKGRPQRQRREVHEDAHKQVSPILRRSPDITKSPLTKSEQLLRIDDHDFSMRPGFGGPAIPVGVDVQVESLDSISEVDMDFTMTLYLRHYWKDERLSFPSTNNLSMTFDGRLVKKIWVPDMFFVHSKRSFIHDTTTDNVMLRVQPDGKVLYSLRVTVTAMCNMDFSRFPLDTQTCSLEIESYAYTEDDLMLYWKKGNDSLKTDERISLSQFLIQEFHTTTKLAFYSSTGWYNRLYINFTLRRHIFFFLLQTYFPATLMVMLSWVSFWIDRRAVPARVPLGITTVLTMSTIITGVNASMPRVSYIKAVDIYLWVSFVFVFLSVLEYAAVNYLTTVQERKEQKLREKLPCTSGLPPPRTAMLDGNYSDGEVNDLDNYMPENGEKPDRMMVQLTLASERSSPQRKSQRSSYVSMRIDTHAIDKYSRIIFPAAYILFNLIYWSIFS

As usually defined, the Ki is a measure of affinity in units of concentration, obtained from inhibition or displacement. What is called pKi is the negative decadic logarithm of the Ki, by convention in mol/L. `Cc1c(CN)cnn1O`: the EC50 is over 500 µM in experiment [1], over 500 µM in [2] and over 10 µM in [5]. This molecule came in with a Ki in experiment [3] of 15 µM. In experiment [3], the pKi came out at 4.82. In addition, in experiment [4], the result was inactive. This molecule showed an Rmax in experiment [6] of over 64%.

Take `NCc1cn(O)nc1-c1ccc(-c2ccccc2)cc1`: the EC50 in experiment [1] was over 500 µM; in [2], over 300 µM. This molecule also displayed a Ki in experiment [3] of 13 µM. The pKi in experiment [3] is 4.89. Moreover, the result in [7] and in experiment [8] was inactive.

Consider `CCc1nn(O)cc1CN`, for which the EC50 in [1] and in experiment [2] was over 500 µM each time. The molecule further displayed a Ki in experiment [3] of 94 µM. This molecule yielded a pKi in experiment [3] of 4.03.

Consider `Cc1c(O)noc1CN`, for which, in experiment [3], the affinity corresponds to a Ki of 54 µM. In [3], this molecule returned a pKi of 4.28. Besides, the outcome in [4] and in experiment [9] was inactive.

For the molecule `NCc1cc(O)no1` [MUSCIMOL], the EC50 in [1] is 0.7 µM; in [2] it was 0.54 µM; in experiment [10] it was 0.41 µM; in experiment [11], 0.21 µM; in experiment [12] (read-out: EC50), 0.054 µM; in experiment [12] (read-out: pEC50 (converted)) it was 0.0537 µM. Moreover, the inhibition constant (Ki) in experiment [3] came to 0.007 µM.

On to `NCc1cn(O)nc1-c1cccc(-c2ccccc2)c1`, for which the EC50 in experiment [1] and in [2] was over 500 µM throughout. Also, in experiment [3], the affinity corresponds to a Ki of 17 µM. The pKi in [3] stood at 4.81. Further, the result in experiment [7] and in experiment [8] was inactive.

`NCc1cn(O)nc1CCc1ccncc1`: in experiment [3], the Ki is over 100 µM.

Regarding `Cc1nn(O)c(C)c1CN`, the Ki in [3] is over 100 µM.

`NCc1cn(O)nc1N`: the Ki in [3] was over 100 µM.

For the molecule `NCc1cn(O)nc1I`, the EC50 in experiment [1] and in experiment [2] was over 500 µM throughout. The molecule further registered a Ki in experiment [3] of 32 µM. In [3], the negative-log Ki (pKi) came to 4.5.

The molecule `NCc1cn(O)nc1CCc1ccccc1` showed a Ki in [3] of over 100 µM.

Consider `NCc1cnn(O)c1Br`, for which, in [3], the inhibition constant Ki stood at 2.8 µM and the pKi came out at 5.56. In addition, the outcome in experiment [4] was inactive. Besides, the EC50 in experiment [5] is over 100 µM. The Rmax in experiment [6] was over 23%.

In [2], `Oc1noc2c1CCNC2` [GABOXADOL] showed an EC50 of 14 µM. Moreover, the Ki in experiment [3] stood at 0.16 µM.

For the molecule `On1ncc2c1CCNC2`, the Ki in [3] was over 100 µM.

Molecule `NCc1cn(O)nc1Cc1ccccc1` registered a Ki in [3] of over 100 µM.

On to `NCc1cn(O)nc1-c1ccccc1`, for which the EC50 in [1] and in experiment [2] was over 500 µM in each case. Besides, the Ki in experiment [3] was over 100 µM.

In the case of `NCc1cnn(O)c1Cl`, the EC50 in experiment [1] is over 500 µM; in experiment [2] it was 29 µM; in experiment [5] it was over 30 µM. The molecule also displayed a Ki in [3] of 0.63 µM. In [3], this molecule came in with a pKi of 6.2. For the same molecule, the result in [4] was inactive. The Rmax in experiment [6] was over 72%.

On to `On1cc2c(n1)CCNC2`, for which, in experiment [3], the Ki was over 100 µM.

In experiment [3], `Cc1nn(O)cc1CN` gave a Ki of 68 µM and a pKi of 4.16.
